In experiment [1] the test system is MCF7. Description: Compound was evaluated for its in vitro activity in human solid tumor cell line MCF-7 measured in a [3H]thymidine incorporation assay. Particulars: MCF7, 72 h. The class given is functional, cell-based. The procedure, abridged: (§1)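 Cell lines adapted to RPMI medium, exposed to compound for 72 h at 37 °C under 5% CO2. Methyl-[3H]-thymidine (0.5 μCi) added for the final 16 h, then incorporation measured. Antiproliferative IC50 (μM) reported.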
Background: Incorporation of labelled thymidine or its analogues reports DNA synthesis.

Experiment [2] relates to NCI-H460. Nature of the experiment: Compound was evaluated for its in vitro activity in human solid tumor cell line H-460 measured in a [3H]thymidine incorporation assay. The class given is functional, cell-based. Particulars: NCI-H460, 72 h. The procedure, abridged:
as §1

The test system of experiment [3] is SF-268. Description: Compound was evaluated for its in vitro activity in human solid tumor cell line SF-268 measured in a [3H]thymidine incorporation assay. The class given is functional, cell-based. Particulars: SF-268, 72 h. Summed up: as §1
The test system of experiment [4] is MRC5. Description: Cytotoxicity of compound was evaluated against MRC-5 cell line. Particulars: Homo sapiens. The class given is functional.

A word on the IC50: it is the concentration that gives 50% inhibition. Higher therefore signals weaker potency. On to `Nc1nc(N)c2ncn(C[C@@H]3CC[C@@H](P(=O)(O)O)O3)c2n1`, for which the IC50 in experiment [1] was 52 µM; in experiment [2], 57 µM; in experiment [3], more than 100 µM.
For `Nc1nc(O)c2ncn(C[C@H]3O[C@H](P(=O)(O)O)C[C@@H]3O)c2n1`, in that order: 53 µM, 30 µM and 13 µM.
For the molecule `CO[C@H]1C[C@H](P(=O)(O)O)O[C@@H]1Cn1cnc2c(O)nc(N)nc21`, the IC50 in experiment [1] turned out to be 5.6 µM; in experiment [2], 7.6 µM; in experiment [3] it was 2.4 µM.
For `Nc1nc(O)c2ncn(C[C@H]3O[C@@H](P(=O)(O)O)[C@H](O)[C@@H]3O)c2n1`, in that order: more than 100 µM, more than 100 µM and more than 100 µM.
For `Nc1nc(O)c2ncn(C[C@H]3O[C@@H](P(=O)(O)O)C[C@@H]3F)c2n1`, in that order: more than 100 µM, 44 µM and more than 100 µM.
One may read the CC50 as the concentration at which the toxic effect on the cells reaches its halfway point. Low values mean greater toxicity to the cells, high ones lower toxicity to the cells. Turning to `Nc1nc(O)c2ncn(C[C@@H]3CC[C@H](P(=O)(O)O)O3)c2n1`, the CC50 in experiment [4] was more than 10 µg/mL. Also, the values for the IC50 in experiment [1], in experiment [2] and in experiment [3] were 67 µM, 40 µM and more than 100 µM, respectively.
The corresponding values for `N.Nc1nc(O)c2ncn(C[C@@H]3CC[C@@H](P(=O)(O)O)O3)c2n1` are 28 µg/mL, more than 100 µM, 64 µM and more than 100 µM.
`Nc1nc(NC2CC2)c2ncn(C[C@H]3O[C@@H](P(=O)(O)O)C[C@@H]3O)c2n1`: the results for the IC50 in experiment [1], in experiment [2] and in experiment [3] were 48 µM, 20 µM and 28 µM, respectively.
The corresponding values for `Nc1nc(NC2CC2)c2ncn(C[C@@H]3CC[C@@H](P(=O)(O)O)O3)c2n1` are more than 100 µM, more than 100 µM and more than 100 µM.
The corresponding values for `Nc1nc(O)c2ncn(C[C@H]3O[C@@H](P(=O)(O)O)C[C@@H]3O)c2n1` are 0.67 µM, 0.53 µM and 0.14 µM.
The corresponding values for `Nc1nc(N)c2ncn(C[C@H]3O[C@@H](P(=O)(O)O)C[C@@H]3O)c2n1` are 1.4 µM, 0.71 µM and 1.2 µM.
For `Nc1nc(O)c2ncn(C[C@H]3O[C@@H](P(=O)(O)O)C[C@H]3F)c2n1`, the IC50 is more than 12 µM in experiment [1], 7.1 µM in experiment [2] and 44 µM in experiment [3].

Values taken from ChEMBL document CHEMBL1134930, “Novel nucleotide phosphonate analogues with potent antitumor activity” (Bioorg Med Chem Lett, 2002).
